# Results: ChEMBL document CHEMBL1122782, “Bulky amine analogues of ketoprofen: potent antiinflammatory agents” (J Med Chem, 1984)
# Tests used:
# [1] = test system: Rattus norvegicus; experiment: Antiinflammatory efficacy is measured by the weight gain in rats during the 3 week adjuvant arthritis test at 0.08 mM/kg (29.1 mg); assay type: functional
# Procedure, shortened: (§1)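 Rats were adjuvant-injected (M. butyricum in mineral oil, one hind paw) or given a mineral-oil placebo. They were dosed by gavage daily for 21 days from the injection day, with vehicle only for both control groups, then weighed at the end. Weight gain % = (treated − adjuvant control)/(negative control − adjuvant control) × 100.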
# [2] = test system: Rattus norvegicus; experiment: Ulcerogenicity was measured in intestine during the 3 week adjuvant arthritis test.(animals with ulcers/animals in test) at 0.16 mM/kg (58.2 mg); 4/8; assay type: functional
# Procedure, shortened: (§2)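 Male Sprague-Dawley rats (200–230 g) were injected in the plantar tissue of one hind paw with 0.1 mL of 0.6% M. butyricum suspension in heavy mineral oil. Daily oral gavage began on the day of adjuvant injection and ran for the 21 days, with drug suspended in 1% gum tragacanth or a corn oil-water emulsion. At the end the rats were sacrificed and the small intestine and stomach were examined for ulcers. Results are given as animals with ulcers/animals tested.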
# [3] = test system: Rattus norvegicus; experiment: Antiinflammatory efficacy is measured by the weight gain in rats during the 3 week adjuvant arthritis test at 0.02 mM/kg (7.28 mg); assay type: functional; procedure, shortened: as §1
# [4] = test system: Rattus norvegicus; experiment: Antiinflammatory efficacy is measured by the weight gain in rats during the 3 week adjuvant arthritis test at 0.16 mM/kg (58.2 mg); assay type: functional; procedure, shortened: as §1
# [5] = test system: Rattus norvegicus; experiment: Antiinflammatory efficacy is measured by the weight gain in rats during the 3 week adjuvant arthritis test at 0.32 mM/kg (116.4 mg); assay type: functional
# Procedure, shortened: (§3)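 Male Sprague-Dawley rats (200–230 g), eight per group, received 0.1 mL of 0.6% M. butyricum in heavy mineral oil (negative controls: mineral oil) into one hind-paw plantar tissue. Daily gavage in 1% gum tragacanth or corn oil-water emulsion began on the injection day, for 21 days. Weight gain is expressed as (treated − adjuvant control)/(negative control − adjuvant control) × 100.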
# [6] = test system: Rattus norvegicus; experiment: Ulcerogenicity was measured in stomach during the 3 week adjuvant arthritis test, no of animals with ulcers out of 8 animals tested at 0.16 mM/kg (58.2 mg) was reported; assay type: functional; procedure, shortened: as §2
# [7] = target: prostaglandin synthetase (Bos taurus); experiment: Inhibitory concentration against prostaglandin synthetase from bull seminal vesicles
# [8] = test system: Rattus norvegicus; experiment: Antiinflammatory efficacy is measured by the percent inhibition of paw volume during the 3 week adjuvant arthritis test at 0.02 mM/kg (7.28 mg); assay type: functional
# Procedure, shortened: (§4)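 Male Sprague-Dawley rats (200–230 g) were used in groups of eight. Each received 0.1 mL of 0.6% M. butyricum in heavy mineral oil into the plantar tissue of one hind paw. Daily oral gavage in 1% gum tragacanth or corn oil-water emulsion began on the injection day and ran 21 days. Total hind paw volume was measured by mercury displacement, and inhibition was taken versus vehicle-treated adjuvant controls.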
# [9] = test system: Rattus norvegicus; experiment: Ulcerogenicity was measured in intestine during the 3 week adjuvant arthritis test, no of animals with ulcers out of 8 animals tested at 0.08 mM/kg (29.1 mg) was reported; assay type: functional
# Procedure, shortened: (§5)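 In the 21-day adjuvant arthritis model, male Sprague-Dawley rats (200–230 g) received an M. butyricum mineral-oil suspension into one hind paw. They were dosed daily by gavage from the day of injection. At the end of the study the rats were killed, and the small intestines were examined for ulcers. Results are given as the number of ulcerated animals over the number tested.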
# [10] = species: Mus musculus; experiment: Effective Dose 50 is the amount of material required to elicit analgesic effect in 50% of an animal population
# [11] = test system: Rattus norvegicus; experiment: The percent inhibition was calculated from the average differences in hind paw volume between the adjuvant injected controls and the adjuvant-injected medicated rats at 0.08 mmol/kg; 60-69; assay type: functional
# [12] = test system: Rattus norvegicus; experiment: The mean increase in paw volume was compared between drug treated groups and placebo to calculate the percent inhibition in rats at 0.02 mmol/kg by carrageenan Edema Assay; 30-39; assay type: functional
# [13] = test system: Rattus norvegicus; experiment: Ulcerogenicity was measured in stomach during the 3 week adjuvant arthritis test, no of animals with ulcers out of 7 animals tested at 0.32 mM/kg (116.4 mg) was reported; assay type: functional; procedure, shortened: as §2
# [14] = test system: Rattus norvegicus; experiment: Ulcerogenicity was measured in intestine during the 3 week adjuvant arthritis test, no of animals with ulcers out of 7 animals tested at 0.32 mM/kg (116.4 mg) was reported; assay type: functional; procedure, shortened: as §5
# [15] = test system: Rattus norvegicus; experiment: Antiinflammatory efficacy is measured by the percent inhibition of paw volume during the 3 week adjuvant arthritis test at 0.08 mM/kg (29.1 mg); assay type: functional; procedure, shortened: as §4
# [16] = species: Rattus norvegicus; experiment: Effective Dose 50 is the amount of material required to elicit inflammatory effect in 50% of an animal population; assay type: functional
# Procedure, shortened: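 In the 21-day adjuvant arthritis test in male Sprague-Dawley rats, daily gavage started on the day of M. butyricum injection. At the end, total hind paw volume was measured by mercury displacement. ED50 is the dose giving 50% inhibition of total hind paw volume change.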
# [17] = test system: Rattus norvegicus; experiment: Antiinflammatory efficacy is measured by the percent inhibition of paw volume during the 3 week adjuvant arthritis test at 0.005 mM/kg (1.82 mg); assay type: functional; procedure, shortened: as §4
# [18] = test system: Rattus norvegicus; experiment: Ulcerogenicity was measured in stomach during the 3 week adjuvant arthritis test, no of animals with ulcers out of 8 animals tested at 0.08 mM/kg (29.1 mg) was reported; assay type: functional; procedure, shortened: as §2
# [19] = test system: Rattus norvegicus; experiment: Antiinflammatory efficacy is measured by the weight gain in rats during the 3 week adjuvant arthritis test at 0.005 mM/kg (1.82 mg); assay type: functional; procedure, shortened: as §1
# [20] = test system: Rattus norvegicus; experiment: The mean increase in paw volume was compared between drug treated groups and placebo to calculate the percent inhibition in rats at 0.08 mmol/kg by carrageenan Edema Assay; 50-59; assay type: functional
# [21] = species: Rattus norvegicus; experiment: Compound was evaluated for highest non-ulcerogenic dose (less than 50% ulcer incidence); assay type: functional; conditions: read-out: ED50
# Procedure, shortened: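 Taken from the 21-day adjuvant arthritis test in male Sprague-Dawley rats dosed orally each day from the day of adjuvant injection. Small intestines and stomachs were examined for ulceration at the end. The value is the highest dose giving less than 50% ulcer incidence.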
# [22] = test system: Rattus norvegicus; experiment: Antiinflammatory efficacy is measured by the weight gain in rats during the 3 week adjuvant arthritis test at 0.55 mM/kg (113 mg); assay type: functional; procedure, shortened: as §3
# [23] = test system: Rattus norvegicus; experiment: Antiinflammatory efficacy is measured by the weight gain in rats during the 3 week adjuvant arthritis test at 0.278 mM/kg (57.2 mg); assay type: functional; procedure, shortened: as §3
# [24] = test system: Rattus norvegicus; experiment: The mean increase in paw volume was compared between drug treated groups and placebo to calculate the percent inhibition in rats at 0.08 mmol/kg by carrageenan Edema Assay; 0-19; assay type: functional
# [25] = test system: Rattus norvegicus; experiment: Ulcerogenicity was measured in stomach during the 3 week adjuvant arthritis test, no of animals with ulcers out of 8 animals tested at 0.16 mM/kg (49.4 mg) was reported.; assay type: functional; procedure, shortened: as §2
# [26] = test system: Rattus norvegicus; experiment: Antiinflammatory efficacy is measured by the percent inhibition of paw volume during the 3 week adjuvant arthritis test at 0.08 mM/kg(24.7 mg); assay type: functional; procedure, shortened: as §4
# [27] = test system: Rattus norvegicus; experiment: Antiinflammatory efficacy is measured by the weight gain in rats during the 3 week adjuvant arthritis test at 0.08 mM/kg(24.7 mg); assay type: functional; procedure, shortened: as §1
# [28] = test system: Rattus norvegicus; experiment: Ulcerogenicity was measured in intestine during the 3 week adjuvant arthritis test, no of animals with ulcers out of 8 animals tested at 0.16 mM/kg (49.4 mg) was reported.; assay type: functional; procedure, shortened: as §2
# [29] = test system: Rattus norvegicus; experiment: Ulcerogenicity was measured in intestine during the 3 week adjuvant arthritis test, no of animals with ulcers out of 8 animals tested at 0.08 mM/kg (24.7 mg) was reported; assay type: functional; procedure, shortened: as §5
# [30] = test system: Rattus norvegicus; experiment: Ulcerogenicity was measured in stomach during the 3 week adjuvant arthritis test, no of animals with ulcers out of 8 animals tested at 0.08 mM/kg (24.7 mg) was reported; assay type: functional; procedure, shortened: as §2
# [31] = test system: Rattus norvegicus; experiment: Potency relative to phenylbutazone at 0.08 mM/kg; assay type: functional
structure (smiles),measurement,setting,value
CC(CN1CCOCC1)c1cccc(C(=O)c2ccccc2)c1.Cl (centres undefined),Weight gain,[1],43%
same,Ulcerogenic index,[2],4
same,Weight gain,[3],10%
same,Weight gain,[4],70%
same,Weight gain,[5],46%
same,Ulcerogenic index,[6],2
same,IC50,[7],10 µM
same,Inhibition,[8],72%
same,Ulcerogenic index,[9],5
same,ED50,[10],8.4 mg/kg
same,Inhibition,[11],60%
same,Inhibition,[12],30%
same,Ulcerogenic index,[13],1
same,Ulcerogenic index,[14],7
same,Inhibition,[15],89%
same,ED50,[16],5 µmol/kg
same,Inhibition,[17],49%
same,Ulcerogenic index,[18],0
same,Weight gain,[19],2%
CC(CN1C(C)CCCC1C)c1cccc(C(=O)c2ccccc2)c1 (centres undefined),inhibition in vivo at 80 µmol/kg,[20],50%
CC(C)Cc1ccc(C(C)C(=O)O)cc1 (centres undefined) [IBUPROFEN],highest non-ulcerogenic dose,[21],210 µmol/kg
same,Weight gain,[22],18%
same,Weight gain,[23],1%
CC(CN1CCCC1CC1CCCCC1)c1cccc(C(O)c2ccccc2)c1 (centres undefined),inhibition in vivo at 80 µmol/kg,[24],0%
CC(CN1CCOCC1)c1cccc(C(=O)c2ccccc2)c1 (centres undefined),highest non-ulcerogenic dose,[21],8 µmol/kg
same,Ulcerogenic index,[25],1
same,Inhibition,[26],82%
same,Weight gain,[27],66%
same,Ulcerogenic index,[28],3
same,Ulcerogenic index,[29],1
same,inhibition in vivo at 80 µmol/kg,[11]; Rattus norvegicus,80%
same,Ulcerogenic index,[30],0
same,inhibition in vivo at 20 µmol/kg,[12]; Rattus norvegicus,30%
same,Relative potency,[31],8.6%
